# Source: article PMC6863147 (Clinical cancer research : an official journal of the …, 2019)
# Several values for one entry are separate records, joined by “and”; a condition that tells them apart may be missing. Equal entries are not always repeated.
# What was measured:
# [1] = plasma pharmacokinetics in recurrent glioblastoma patients; type: in vivo, human
# Summary of the method: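 Patients took 900 mg oral daily. Blood was drawn before dosing and 0.5, 1, 2, 4, 6, 8 and 24 h after the fourth dose. Plasma was held at −80 °C. Totals were measured by validated LC-MS/MS, and unbound levels as total × fraction unbound (equilibrium dialysis). Noncompartmental analysis gave Cmax, Tmax, AUCτ and CL/F (dose/AUCτ), summarised as mean, median, range and coefficient of variation.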
# [2] = type: in vivo, human
# [3] = tested on: phosphorylation of RB (pRB); assay: tumor pharmacodynamics, pRB immunohistochemistry; type: in vivo, human
# Summary of the method: (§1)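 Patients took 900 mg/d oral for 5 days, with resection 2, 8 or 24 h after the last dose. Surgical FFPE tissue and matched archival tissue from the initial resection were stained together on an automated platform, with positive and no-primary controls. Antibodies: pRB 1:400, pFOXM1 1:200, MIB-1 1:100, cleaved caspase-3 1:300. Nuclear % positive cells were compared by paired t-test on log values (two-sided 5%), also after normalising to the untreated historical-control median, overall and per arm.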
# [4] = tested on: proliferative marker MIB-1; assay: tumor pharmacodynamics, MIB-1 immunohistochemistry; type: in vivo, human; conditions: vs archival tissue, P = 0.039
# Summary of the method: as §1
# [5] = tested on: apoptotic marker cleaved caspase-3; assay: tumor pharmacodynamics, cleaved caspase-3 immunohistochemistry; type: in vivo, human; conditions: P = 0.19
# Summary of the method: as §1
# [6] = tested on: phosphorylation of FOXM1 (pFOXM1); assay: tumor pharmacodynamics, pFOXM1 immunohistochemistry; type: in vivo, human; conditions: P = 0.142, primarily at 8-hour postdose
# Summary of the method: as §1
# pS6 = assay: longitudinal tissue analysis, pS6 immunohistochemistry; type: in vivo, human; conditions: 3 patients
# Summary of the method: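 Samples were from expansion-cohort patients (600 mg daily, 21 days on/7 off) re-resected at recurrence. Enhancing tumor was collected. Archival, Phase 0 surgical and post-treatment FFPE tissue was immunostained on an automated platform (anti-pS6 1:100). The software nuclear function quantified % positive cells.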
# p4EBP1 = assay: longitudinal tissue analysis, p4EBP1 immunohistochemistry; type: in vivo, human; conditions: 3 patients
# recurrent glioblastoma = assay: pharmacokinetic/pharmacodynamic-guided expansion cohort, clinical response; type: in vivo, human
# [7] = safety and tolerability in glioblastoma patients; conditions: human, in vivo
# CDK4/6 = conditions: read-out: in vitro IC50 for inhibition of CDK4/6 kinase activity; cited from earlier work
# [8] = tested on: recurrent RB-positive glioblastoma; conditions: 22 patients; cited from earlier work
# [9] = 2 to 24 hours after fifth 900 mg dose
# [10] = human, non-enhancing tumor region, oral, 900 mg
structure (smiles),measurement,setting,value
"CN(C)C(=O)c1cc2cnc(Nc3ccc(N4CCNCC4)cn3)nc2n1C1CCCC1 [ribociclib, Ribociclib]",half-life,"[1]; human, plasma, po, 900 mg",13.5 h
same,"coefficient variation in drug exposure (Cmax, Ctrough, AUC0-24h)","[1]; inter-individual, among 12 patients",about 50%
same,"fluctuation of unbound plasma concentration, trough to peak","[1]; steady-state, 900 mg daily",3.4 fold
same,"unbound plasma concentration, mean peak level","[1]; steady-state, 900 mg daily",440 nM
same,"unbound plasma concentration, mean trough level","[1]; steady-state, 900 mg daily",130 nM
same,mean unbound concentration in enhancing tumor region,[2]; [9],2.152 µmol/kg and 2.152 ± 1.559 µmol/kg
same,mean unbound concentration in non-enhancing tumor region,[2]; [9],0.560 µmol/kg and 0.560 ± 0.364 µmol/kg
same,concentration at 2 h,[2]; [10],510 nM
same,concentration at 8 h,[2]; [10],600 nM
same,concentration at 24 h,[2]; [10],350 nM
same,patients with > 20% decrease in pRB levels,"[3]; 9 of 12 Phase 0 patients, vs matched archival tissue",75%
same,average decrease in pRB levels,"[3]; 12 treated patients, 900 mg/d for 5 days",50%
same,pRB positive cells,"[3]; Phase 0 operation specimens, 3 re-resected patients",7.4%
same,pRB positive cells,"[3]; post-treatment (recurrence after monotherapy), 3 patients",19.96%
same,MIB-1 change after Phase 0 exposure,[4],significantly reduced
same,cleaved caspase-3 change after Phase 0 exposure,[5],trended towards a concomitant increase
same,pFOXM1 levels after normalization with historical control samples,[6],downward trend
same,pS6 positive cells,pS6; matched Phase 0 samples,21.3%
same,pS6 positive cells,pS6; post-treatment specimens,36.7%
same,p4EBP1 positive cells,p4EBP1; matched Phase 0 samples,2.8%
same,p4EBP1 positive cells,p4EBP1; post-treatment specimens,31.2%
same,Phase 0 responders based on pharmacokinetic and pharmacodynamic results,recurrent glioblastoma; 6 of 8 patients with histologically evident recurrence,75%
same,PFS6,"recurrent glioblastoma; expansion cohort, 6 patients",16.7%
same,median OS,"recurrent glioblastoma; expansion cohort, 6 patients",7.8 months
same,median PFS,"recurrent glioblastoma; expansion cohort, 6 patients, 600 mg daily 21 days on/7 days off",9.7 weeks
same,clinical efficacy of monotherapy,recurrent glioblastoma; recurrent glioblastoma,limited clinical efficacy
same,maximum tolerated dose,[7],900 mg daily
same,IC50,CDK4/6,40 nM
CC(=O)c1c(C)c2cnc(Nc3ccc(N4CCNCC4)cn3)nc2n(C2CCCC2)c1=O [Palbociclib],clinical efficacy in terms of prolonging PFS,[8],limited clinical efficacy
